Screening data: PubChem, several laboratories
Lipid droplet = inhibitors of hepatocyte lipid droplet formation, primary screen, imaging, high-throughput imaging, BODIPY stain. hit rate 0.4% among 240,000. inhibition, % at 6.5 µM. AML12 mouse hepatocytes, oleate lipid droplets. AID 1656, 2009;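 active means lipid droplet intensity inhibited by at least 50%, with more than 500 cells counted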
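Material – mouse AML12 hepatocyte cell line, fixed after treatment · Compound dosing – one dose, 6.5 µM compound · Times – compound with oleate, overnight · Measured by – Image-based BODIPY and DAPI two-channel analysis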
aDG glyco act = activators of alpha-DG glycosylation, primary screen, uHTS, Pro5-aDG cells, AlphaScreen; alpha-DG glycosylation AlphaScreen (IIH6); 0% Pro5, 100% B10-LARGE cell signal; activation, % at 10 µM; hit rate 0.22% among 360,000; AID 624168, 2012;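 active means activation of at least 8% versus controls, or a plate z-score of at least 8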;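 further: Pro5 are CHO cells carrying HIG-tagged alpha-DG that lacks glycosylation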
ADAM17 inh = ADAM17 inhibitors, primary screen, biochemical, QFRET; inhibition, % at 6.95 µM; hit rate 0.83% among 370,000; Disintegrin and metalloproteinase domain-containing protein 17 (Homo sapiens), P78536; recombinant ADAM17, EDANS/DABCYL FRET peptide cleavage;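 active means inhibition above the mean of compounds lying between control limits plus 3 SD, set per campaign, cut at about 8.5% in these data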
ADAM10 inh = human ADAM10 inhibitors, primary screen, biochemical, QFRET, HTS | AID 720582, 2013 | inhibition, % at 7 µM | hit rate 0.62% among 370,000 | Disintegrin and metalloproteinase domain-containing protein 10 (Homo sapiens), O14672 | recombinant ADAM10, EDANS/DABCYL FRET peptide cleavage, 3 h;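 active means inhibition above a per-campaign cutoff equal to the mean of compounds falling between control-based bounds plus 3 SD, cut at about 20% in these data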
Target sequence (O14672 214-748 limits assumed): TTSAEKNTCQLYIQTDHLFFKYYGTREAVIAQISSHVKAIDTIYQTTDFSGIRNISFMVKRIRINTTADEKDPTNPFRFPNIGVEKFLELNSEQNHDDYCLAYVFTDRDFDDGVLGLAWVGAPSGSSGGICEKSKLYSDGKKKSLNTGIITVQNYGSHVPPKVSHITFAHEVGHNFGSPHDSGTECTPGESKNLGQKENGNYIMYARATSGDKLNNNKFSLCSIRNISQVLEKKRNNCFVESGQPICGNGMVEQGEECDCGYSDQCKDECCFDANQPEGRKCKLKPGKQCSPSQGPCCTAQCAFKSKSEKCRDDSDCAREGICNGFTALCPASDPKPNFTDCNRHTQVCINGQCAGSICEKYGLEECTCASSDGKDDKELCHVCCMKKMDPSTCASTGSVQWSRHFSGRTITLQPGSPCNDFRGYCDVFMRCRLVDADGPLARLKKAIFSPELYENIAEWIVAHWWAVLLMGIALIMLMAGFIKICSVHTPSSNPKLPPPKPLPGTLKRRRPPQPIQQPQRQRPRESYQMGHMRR
V-ATPase pHluor = regulators of yeast V-ATPase proton pumping, primary screen, pHLuorin cytosolic pH fluorescence; S. cerevisiae; response, % at 10 µM; hit rate 0.37% among 350,000; AID 504577, 2011; in the data active means response mostly above about 7.3%, no sharp cut-off; inactive means mostly below about 5.4%; further: actives read high
MPTP inh = mitochondrial permeability transition pore inhibitors, primary screen, biochemical, isolated mouse mitochondria, absorbance. inhibition, % at 10 µM. Ca2+ swelling absorbance, 30 min. AID 602449, 2012. hit rate 1.4% among 360,000;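 active means inhibition of 50% or more, scaled per plate between neutral and stimulator controls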
MPTP counter = fluorescence retest of MPTP screen hits in isolated mitochondria, single concentration. membrane potential, Rhodamine 123 fluorescence. inhibition, % at 10 µM. shares compounds with MPTP inh. hit rate 78% among 5,000; in the data active means inhibition above about 22%
MPTP swell DR = mitochondrial permeability transition pore inhibitors, dose response, biochemical, absorbance, uHTS hits | shares compounds with MPTP inh | isolated mitochondria swelling | IC50, µM | hit rate 58% among 780 | AID 651561, 2012; in the data active means IC50 below about 20 µM
MPTP cs DR = fluorescent counter-screen in isolated mitochondria, dose response, counter-screen for MPTP inhibitor project, biochemical, fluorescence, uHTS hits. shares compounds with MPTP inh. isolated mitochondria counterscreen, fluorescence read-out. IC50, µM. hit rate 49% among 780. AID 651564, 2012; in the data active means IC50 below about 80 µM
Of the large screens only hits and unclear results are named; the others gave an inactive call (follow-up assays come after a bar, where shown). Rows were chosen to be rich in hits. Some 3.1% of all compounds tested hit in one or more screens of this group.

C=CC[C@@H](CC(=O)N(CCO)Cc1ccccc1)C(=O)N[C@@H](C)COC(=O)[C@@H](CC=C)Cc1ccc(F)cc1	none (no result: Lipid droplet)
CCC(=O)c1ccc2c(c1)N(CCCN(C)C)c1ccccc1S2	MPTP inh 72 (no result: Lipid droplet) | MPTP counter inactive
Cc1ccccc1NS(=O)(=O)c1ccc(OCC(=O)NCc2ccccn2)cc1	none
C/C(=N\NC(=O)c1cccc(Cl)c1)C1C(=O)c2ccccc2C1=O	MPTP inh 89 | MPTP counter 85
COc1ccc(OCCCCc2c(C)n[nH]c2C)cc1	MPTP inh 51 (no result: Lipid droplet) | MPTP counter 36
Cn1nnnc1SCCNCc1cc(Cl)ccc1OCc1ccccc1	MPTP inh 83 | MPTP counter 31
COc1ccccc1NS(=O)(=O)c1cccc(N2CC(O)=C(c3ccccc3)C2=N)c1	none
Cc1c[nH]c2cccc(-c3ccccc3)c12	none (no result: Lipid droplet, aDG glyco act, V-ATPase pHluor, MPTP inh)
CCCCNC(=O)C[C@H]1C[C@@]2(C(=O)OCC)CCCC3=C2N(CCC3)C1=O	none (no result: Lipid droplet, aDG glyco act, V-ATPase pHluor, MPTP inh)
CC(C)NC(=O)N(C)C[C@H]1Oc2ccc(NC(=O)Nc3ccc(C(F)(F)F)cc3)cc2C(=O)N([C@H](C)CO)C[C@@H]1C	none (no result: Lipid droplet)
CCN1CCN(CC(=O)Nc2ccc3c(c2)OCCO3)C(=O)C1=O	none (no result: Lipid droplet)
CCOC(=O)[C@@]12CCCC3=C1N(CCC3)C(=O)[C@H]2CC(=O)N1CCN(C(=O)C2CC2)CC1	none (no result: Lipid droplet, aDG glyco act, V-ATPase pHluor, MPTP inh)
CCN(CC)c1ccc(-c2nn3c(-c4ccccc4Cl)nnc3s2)cc1	none (no result: Lipid droplet, aDG glyco act, V-ATPase pHluor, MPTP inh)
COc1ccccc1NC(=S)NCCSc1ccc(Cl)cc1	none
CCOC(=O)c1c(NC(=O)CSc2nnc(-c3ccccc3C)n2C)sc(C(C)=O)c1C	MPTP inh 83.5 | MPTP counter 67.2
CSc1nsc(/C=C/Nc2ccc(F)cc2)c1C#N	MPTP inh 60 | MPTP counter 31
O=C(c1ccc(-c2ccccc2)c(F)c1)C1CCCN(C(=O)c2cncs2)C1 (stereo unspecified)	MPTP inh 51.5 | MPTP counter 52.1
CCOC(=O)[C@@]12CCCC=C1N(CCc1ccc(Cl)cc1)C(=O)[C@H]2CC(=O)N1CCN(C(=O)c2ccco2)CC1	none (no result: Lipid droplet, aDG glyco act, V-ATPase pHluor, MPTP inh)
O=C(CSc1nc2ccccc2s1)N1N=C(c2cccs2)CC1c1ccc(F)cc1 (stereo unspecified)	none
C[C@H](O)[C@@H]1CN2CCc3c([nH]c4cccc(-c5ccccc5)c34)[C@@H]2C[C@@H]1N(C)C(=O)c1ccco1	none (no result: Lipid droplet, aDG glyco act, V-ATPase pHluor, MPTP inh)
CC(C)(C)NC(=O)CSc1nc2ccc(NC(=O)CSc3nnc(N)s3)cc2s1	MPTP inh 66.9 | MPTP counter 25.0
CCC[C@H]1[C@@H](OC(=O)NCc2ccc(OC)c(OC)c2)CC[C@@]23CCCN2C(=O)CCC[C@@H]13	none (no result: Lipid droplet, aDG glyco act, V-ATPase pHluor, MPTP inh)
COc1ccc(CN2C(=O)c3ccccc3C2C(=O)NC2CCC(C)CC2)c(OC)c1 (stereo unspecified)	none
Cc1ccc(/C=C2/SC(=S)N(CCCC(=O)Nc3cc([N+](=O)[O-])ccc3O)C2=O)cc1	MPTP inh 64 | MPTP counter inactive | MPTP swell DR 4.6 | MPTP cs DR <2.5
O=C(Nc1cccc(Cl)c1)Nc1ccc2c(c1)OCO2	MPTP inh 100 | MPTP counter 85
O=C(Nc1ccncc1)Nc1ccc(F)c(Cl)c1	MPTP inh 92 | MPTP counter 107
CC(C)c1ccc(COc2ccc(C(=O)N3CCOCC3)cc2)cc1	MPTP inh 67 | MPTP counter 49
Cc1cccc2[nH]c3c(N4CC=C(c5ccc(F)cc5)CC4)ncnc3c12	MPTP inh 66 | MPTP counter 62
COc1ccc(CCC(=O)Nc2ccc(C)c(S(=O)(=O)N(C)C)c2)cc1OC	none
O=C(NCc1cccnc1)Nc1cccc([N+](=O)[O-])c1	none
CC(=O)c1cccc(NS(=O)(=O)c2ccc(-c3cnc(C4CC4)o3)cc2)c1	MPTP inh 94 | MPTP counter 94
CCCn1c(=S)[nH]c2cc(C(=O)N3CCc4ccccc43)ccc2c1=O	MPTP inh 60 (no result: Lipid droplet) | MPTP counter 48
COc1cccc(NC(=O)C2CCCN2C(=O)NCc2ccccc2OC)c1 (stereo unspecified)	none (no result: Lipid droplet, aDG glyco act, V-ATPase pHluor, MPTP inh)
CC(C)CN(Cc1cc(=O)oc2cc(-c3ccccc3)c(O)cc12)CC(C)C	MPTP inh 92.6 | MPTP counter 84.7
O=C(CN1C(=O)S/C(=C\c2ccccc2)C1=O)Nc1cc([N+](=O)[O-])ccc1O	MPTP inh 58 | MPTP counter 79
Nc1nc(Cl)cc(NCCc2ccc(O)cc2)n1	none
Cc1nc2ccccn2c1-c1ccnn1S(=O)(=O)c1ccc(F)cc1	MPTP inh 79 | MPTP counter 48
O=[N+]([O-])c1cccc(S(=O)(=O)NCc2ccncc2)c1	MPTP inh 81.7 | MPTP counter 60.4
O=S1(=O)c2c(cccc2N2CCC[C@@H]2CO)O[C@H]2CCN1C2	none (no result: Lipid droplet, aDG glyco act, V-ATPase pHluor, MPTP inh)
O=C(Nc1ccc2c(c1)OCO2)NC1(C(F)(F)F)Oc2ccccc2O1	MPTP inh 55 (no result: Lipid droplet) | MPTP counter 60
O=C(Nc1ccc(S(=O)(=O)NC2=NCCCCC2)cc1)c1cccs1	none (no result: Lipid droplet)
C=CCN1C(=O)[C@@H](CC(=O)N2CCCC2)[C@]2(C(=O)OCC)CCCCC/C=C/12	none (no result: Lipid droplet, aDG glyco act, V-ATPase pHluor, MPTP inh)
CNC(=O)Nc1cc(C(F)(F)F)cc(C(F)(F)F)c1	MPTP inh 64 | MPTP counter 94
CCn1c(C)nc([N+](=O)[O-])c1Sc1ccc(F)cc1	MPTP inh 77 | MPTP counter inactive | MPTP swell DR inactive | MPTP cs DR inactive
Oc1ccc(C2=NNC(=NCc3ccc4c(c3)OCO4)SC2)c(O)c1	Lipid droplet inconclusive
CC1(C)CC(N=Cc2c(O)n(Cc3ccc4c(c3)OCO4)c(=O)c3ccccc23)CC(C)(C)N1	MPTP inh 53 | MPTP counter inactive | MPTP swell DR 4.9 | MPTP cs DR inactive
